Data as given in ChEMBL document CHEMBL4828745, “Discovery and Structure-Activity Relationships of Quinazolinone-2-carboxamide Derivatives as Novel Orally Efficacious Antimalarials” (J Med Chem, 2021).
Values after ≈ are worked out from the molar mass of the structure shown.

Tests used:
Plasmodium falciparum [1] = experiment: Antiplasmodial activity against Plasmodium falciparum 3D7 infected in human erythrocyte assessed as intraerythrocytic growth inhibition incubated for 72 hrs by DAPI-staining based imaging analysis; assay type: functional, organism-based; settings: 3D7, 72 h
Outline: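 P. falciparum 3D7 cultured in RPMI1640 with hypoxanthine, HEPES, 2.5 mg/mL AlbuMAX II and 5% human serum. Sorbitol-synchronized rings exposed 72 h at 37 °C under 5% CO2/5% O2, then DAPI-stained with saponin/Triton X-100 for 8 h in the dark. High-content imaging with spot detection. Duplicate points. Reference antimalarials run in each assay.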

[2] = Cytotoxicity against human HEK293 cells assessed as cell viability incubated for 72 hrs by Alamar blue assay; assay type: cell-based
Outline: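 HEK293 cells handled with the same incubation, compound addition and timing as the 72 h parasite assay. Alamar Blue, diluted in growth medium, was incubated 4 h at 37 °C/5% CO2, then 20 h at room temperature before plate read.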

Plasmodium falciparum [3] = experiment: Antimalarial activity against Plasmodium falciparum TM90C2b harbouring Pf-crt, Pf-mdrl,Pfd-hfr, Pf-cytbQ0 mutated loci assessed as inhibition of parasite growth incubated for […] by [3H]hypoxanthine incorporation assay based liquid scintillation counting method; assay type: functional, organism-based
Outline: (§1)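 Drug-resistant laboratory P. falciparum strains were compared against the sensitive strain NF54. Growth inhibition was read by a modified [3H]hypoxanthine incorporation assay over 72 h. IC50 is the mean of two independent biological replicates. Chloroquine and artesunate served as controls.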

Plasmodium falciparum [4] = experiment: Antimalarial activity against Plasmodium falciparum K1 harbouring Pf-crt, Pf-mdrl,Pf-dhfr, Pf-dhps mutated loci assessed as inhibition of parasite growth incubated for […] by [3H]hypoxanthine incorporation assay based liquid scintillation counting method; assay type: functional, organism-based; outline: as §1
Plasmodium falciparum [5] = experiment: Antimalarial activity against Plasmodium falciparum NF54 assessed as inhibition of parasite growth incubated for 72 hrs by [3H]hypoxanthine incorporation assay based liquid scintillation counting method
Plasmodium falciparum [6] = experiment: Antimalarial activity against Plasmodium falciparum 7G8 harbouring Pf-crt, Pf-mdrl,Pf-dhfr, Pf-dhps mutated loci assessed as inhibition of parasite growth incubated for […] by [3H]hypoxanthine incorporation assay based liquid scintillation counting method; assay type: functional, organism-based; outline: as §1
Plasmodium falciparum [7] = experiment: Antimalarial activity against Plasmodium falciparum Cam3.1 harbouring Pf-crt, Pf-mdrl,Pf-dhfr, Pf-dhps, pf-kelch13 mutated loci assessed as inhibition of parasite growth incubated for […] by [3H]hypoxanthine incorporation assay based liquid scintillation counting method; assay type: functional, organism-based; outline: as §1
Plasmodium falciparum [8] = experiment: Antimalarial activity against Plasmodium falciparum Dd2 harbouring Pf-crt, Pf-mdrl,Pf-dhfr, Pf-dhps mutated loci assessed as inhibition of parasite growth incubated for […] by [3H]hypoxanthine incorporation assay based liquid scintillation counting method; assay type: functional, organism-based; outline: as §1
[9] = Intrinsic clearance in mouse liver microsomes at […] by LC-MS/MS analysis; assay type: ADME, Microsome
Outline: (§2)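 Liver microsomes (human, mouse or rat) at 0.4 mg/mL protein, 37 °C, with an NADPH-regenerating system. Compound at 0.25 or 0.5 μM. Acetonitrile/diazepam quench, LC-MS quantitation. CLint from the first-order degradation rate constant.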

[10] = Apparent permeability of the compound from apical to basolateral side in human Caco-2 cells at 20 uM measured after 120 mins by LC-MS analysis; assay type: ADME, cell-based
Outline: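 Caco-2 monolayers, apical-to-basolateral direction, in pH 7.4 HBSS with 20 mM HEPES on both sides. Donor at nominal 20 μM, 0.1% DMSO final. Flux followed over 120 min. Quantified by LC-MS with mass balance to derive Papp.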

[11] = Intrinsic clearance in rat liver microsomes at […] by LC-MS/MS analysis; assay type: ADME, Microsome; outline: as §2
[12] = Kinetic solubility of the compound in pH 6.5 phosphate buffer by nephelometry; assay type: physicochemical; settings: read-out: Kinetic_solubility
Outline: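 DMSO stock spiked into pH 6.5 phosphate buffer (1% DMSO final). After 30 min, solubility range estimated by nephelometry.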

[13] = Intrinsic clearance in human liver microsomes at […] by LC-MS/MS analysis; assay type: ADME, Microsome; outline: as §2

Compound | IC50 (Plasmodium falciparum [1]) [nM] | CC50 at 72 h [2] [nM] | also measured
CCc1cccc(CNC(=O)c2nc3cccc(CN(C)Cc4ccc(C(=O)O)cc4)c3c(=O)[nH]2)c1 | 1150 | > 20000 | 
CCc1cccc(CNC(=O)c2nc3cccc(COCc4cccc(C(=O)O)c4)c3c(=O)[nH]2)c1 | 1580 | > 20000 | 
CCc1ccccc1CNC(=O)c1nc2ccc(F)c(OCCc3ccc(C(=O)O)cc3)c2c(=O)[nH]1 | > 20000 | > 20000 | 
CCc1cccc(CNC(=O)c2nc3ccc(Cl)c(COCc4ccc(C(=O)O)cc4)c3c(=O)[nH]2)c1 | > 20000 | > 20000 | 
CCc1cccc(CNC(=O)c2nc3ccc(F)c(COCc4ccc(C(=O)O)cc4)c3c(=O)[nH]2)c1 | 4460 | > 20000 | 
CCc1cccc(CN(C)C(=O)c2nc3ccc(F)c(OCCc4ccc(C(=O)O)cc4)c3c(=O)[nH]2)c1 | > 20000 | > 20000 | 
C[C@H]1[C@H](OC(=O)CCC(=O)O)O[C@@H]2O[C@@]3(C)CC[C@H]4[C@H](C)CC[C@@H]1[C@@]24OO3 [ARTESUNATE] | 0.6 |  | IC50 (Plasmodium falciparum [3]): 2 nM; IC50 (Plasmodium falciparum [4]): 4 nM; IC50 (Plasmodium falciparum [5]): 6 nM; IC50 (Plasmodium falciparum [6]): 3 nM; IC50 (Plasmodium falciparum [7]): 4 nM; IC50 (Plasmodium falciparum [8]): 6 nM
COc1cc(CNC(=O)c2nc3ccc(F)c(OCCc4ccc(C(=O)O)cc4)c3c(=O)[nH]2)ccc1F | 1900 | > 20000 | 
CCc1cccc(CNC(=O)c2nc3c(F)ccc(COCc4ccc(C(=O)O)cc4)c3c(=O)[nH]2)c1 | 54 | > 20000 | 
CCc1cccc(NC(=O)c2nc3ccc(F)c(OCCc4ccc(C(=O)O)cc4)c3c(=O)[nH]2)c1 | 3190 | > 20000 | 
CCc1ccc(CNC(=O)c2nc3cccc(COCc4ccc(C(=O)O)cc4)c3c(=O)[nH]2)cc1 | 73 | > 20000 | 
CCc1cccc(CNC(=O)c2nc3c(OC)ccc(COCc4ccc(C(=O)O)cc4)c3c(=O)[nH]2)c1 | 1890 | > 20000 | 
COc1cccc(CNC(=O)c2nc3ccc(F)c(OCCc4ccc(C(=O)O)cc4)c3c(=O)[nH]2)c1 | 2380 | > 20000 | 
CCc1cccc(CNC(=O)c2nc3ccc(Br)c(COCc4ccc(C(=O)O)cc4)c3c(=O)[nH]2)c1 | > 20000 | > 20000 | 
CCc1cccc(CNC(=O)c2nc3c(Cl)ccc(COCc4ccc(C(=O)O)cc4)c3c(=O)[nH]2)c1 | 160 | > 20000 | 
Cc1cc(CNC(=O)c2nc3ccc(F)c(OCCc4ccc(C(=O)O)cc4)c3c(=O)[nH]2)ccc1F | 590 | > 20000 | 
CCc1cccc(CNC(=O)c2nc3ccc(F)c(COc4ccc(CC(=O)O)cc4)c3c(=O)[nH]2)c1 | > 20000 | > 20000 | 
CCc1ccnc(CNC(=O)c2nc3cccc(COCc4ccc(C(=O)O)cc4)c3c(=O)[nH]2)c1 | 890 | > 20000 | 
O=C(O)c1ccc(CCOc2c(F)ccc3nc(C(=O)NCc4ccccc4)[nH]c(=O)c23)cc1 | 3670 | > 20000 | CLH [9]: 12 uL/ml.millig; Papp A→B at 2 h, 20 µM [10]: 16 ×10⁻⁶ cm/s; CLH [11]: 123 uL/ml.millig; solubility kinetic [12]: 6.3 µg/mL (≈ 13.7 µM); CLH [13]: 7 uL/ml.millig
CCc1cccc(C(C)NC(=O)c2nc3ccc(F)c(OCCc4ccc(C(=O)O)cc4)c3c(=O)[nH]2)c1 (configuration not stated) | 5130 | > 20000 | 
CCc1cccc(CNC(=O)c2nc3ccc(COCc4ccc(C(=O)O)cc4)cc3c(=O)[nH]2)c1 | 1620 | > 20000 | 
CCc1cccc(CNC(=O)c2nc3cccc(COCc4ccc(C(N)=O)cc4)c3c(=O)[nH]2)c1 | 310 | > 20000 | CLH [11]: 636 uL/ml.millig; solubility kinetic [12]: < 3.1 µg/mL; CLH [13]: 83 uL/ml.millig
